Measurements from different studies.
Compare with care: the assays were run in different laboratories.
Target: Serine/threonine-protein kinase Nek7 (NEK7, Homo sapiens, UniProt Q8TDX7)

For `COc1cc(Cl)c(C(=O)N[C@@H](CN[C@H]2CC[C@@H](N)CC2)Cc2ccc(C#N)cc2)cc1-c1ccc(CN[C@H](C)c2ccc(C)cc2)o1`, the remaining activity was 99% (enzyme activity; inhibitor; 1 µM).
For `O=C(O)[C@H]1[C@H](Cn2nnc3ccccc3c2=O)CC[C@@H]1C(=O)c1ccc(OCCC2CCOCC2)cc1`, the remaining binding was 100% (cell-free assay; competition with immobilised ligand; 1 µM).
The ΔTm of `N#CC1c2c([nH]c3c(Cl)c(Cl)ccc23)C(=O)NC12CCCCC2` (racemic) is reported as 0.2 °C (thermal stability; DSF; 10 µM).
`CC(C)(O)c1cncc(-c2nc3ccc(F)cc3n2C2CC2)c1` has a remaining binding of 100% (cell-free assay; competition with immobilised ligand; 1 µM).
`CCN(CC)CCNC(=O)c1c(C)[nH]c(/C=C2\C(=O)Nc3ccc(F)cc32)c1C` has an inhibition of -8% (enzyme activity; inhibitor; 0.3 µM).
With `Cc1cnc(NC2CCOCC2)nc1-n1cnc(C(=O)NC(CN)c2cc(F)cc(Cl)c2)c1` (stereo not drawn) the remaining activity was 99% (enzyme activity; inhibitor; radiometric; 1 µM).
With `COc1cccc2c(NCc3ccccc3)nc(-n3c(N)nc4ccccc43)nc12` the inhibition was -1% (target engagement in cells; inhibitor; chemoproteomics; 20 mM).
`Cc1ccc(Nc2nccc(N(C)c3ccc4c(C)n(C)nc4c3)n2)cc1S(N)(=O)=O` gave an inhibition of -6% (enzyme activity; inhibitor; 10 µM).
With `O=c1nc(-c2ccccn2)sc2ccccc12` the remaining binding was 75% (binding; competition with immobilised ligand; 1 µM).
The remaining signal of `O=C1NC(=O)c2cc(Nc3ccc(F)cc3)c(Nc3ccc(F)cc3)cc21` is reported as 103% (cell-free assay; 0.5 µM).
`Cn1c2c(c3ccc(Cl)c(Cl)c31)C(C#N)C1(CCCC1)NC2=O` (stereo not drawn) has a ΔTm of 0 °C (thermal stability; DSF; 10 µM).
For `Clc1ccc(Nc2nnc(Cc3ccncc3)c3ccccc23)cc1`, the remaining signal was 96.8% (cell-free assay; 0.5 µM).
The remaining binding of `CO[C@@H](C)c1c(Nc2ccc([C@@H](N(C)C(=O)C3CCS(=O)(=O)CC3)C(F)(F)F)cc2)cnc2cc(Cl)nn12` is reported as 91% (cell-free assay; competition with immobilised ligand; 1 µM).
For `Cc1ccc(NC(=O)c2ccc(C)c(C(F)(F)F)c2)cc1C#Cc1nn(C2CCC(O)CC2)c2ncnc(N)c12` (stereo not drawn), the remaining signal was 98% (cell-free assay; 10 µM).
For `Cc1c(C(=O)O)cc(-c2ccc(C3CCNCC3)cc2)c2ccc(-c3ccc(C(F)(F)F)cc3)cc12`, the remaining binding was 100% (binding; competition with immobilised ligand; 1 µM).
With `CCN1CCN(Cc2ccc(NC(=O)c3ccc(C)c(Oc4ccnc5[nH]ccc45)c3)cc2C(F)(F)F)CC1` the inhibition was -0.545% (target engagement in cells; inhibitor; chemoproteomics; A-375; 0.5 µM).
`CCCCN(CCCC)C(=O)CN1C[C@H](c2cc(OC)c3c(c2)OCO3)[C@@H](C(=O)O)[C@@H]1CC(C)(C)CCC` has a remaining binding of 100% (cell-free assay; competition with immobilised ligand; 1 µM).
With `CCC1(CC)NC(=O)c2c(c3ccc(Cl)c(Cl)c3n2C)C1C#N` (stereo not drawn) the ΔTm was -0.4 °C (thermal stability; DSF; 10 µM).
With `CC(C)(C)c1nc(-c2cccc(NS(=O)(=O)c3c(F)cccc3F)c2F)c(-c2ccnc(N)n2)s1` the remaining activity was 42% (enzyme activity; inhibitor; radiometric; 1 µM).
With `Cn1c2c(Cl)c(Cl)ccc2c2cn[nH]c(=O)c21` the ΔTm was 0 °C (thermal stability; DSF; 10 µM).
For `CCOc1cc(-c2nncn2C)ccc1Nc1ncc2cc(C)nc(NCC(C)(C)C)c2n1`, the inhibition was < 15% (enzyme activity; inhibitor; FRET; 1 µM).
With `CNC(=O)c1cc(Oc2ccc(NC(=O)Nc3ccc(Cl)c(C(F)(F)F)c3)cc2)ccn1` the inhibition was -9% (enzyme activity; inhibitor; 0.3 µM).
The remaining binding of `CCOC(=O)c1cc2cc(-c3cc(C(=O)NCc4ccc(C(=O)O)cc4)nn3C)ccc2[nH]1` is reported as 100% (cell-free assay; competition with immobilised ligand; 0.1 µM).
The activity vs control of `Cc1cc(NC(=O)c2cccc3cc(-c4cccc5[nH]nc(N)c45)ccc23)ccc1F` is reported as 96% (enzyme activity; inhibitor; 0.1 µM).
With `Cc1c[nH]c2nccc(Oc3c(F)cc(Nc4cc(Cl)nc(N)n4)cc3F)c12` the remaining binding was 100% (cell-free assay; competition with immobilised ligand; 0.1 µM).
`CCCS(=O)(=O)Nc1ccc(F)c(C(=O)c2c[nH]c3ncc(-c4ccc(Cl)cc4)cc23)c1F` gave an inhibition of < 10% (enzyme activity; inhibitor; 1 µM).
With `Cc1sc(C(=O)NC2COC2)cc1-n1cc(NC(=O)Nc2c(F)cccc2Cl)cn1` the remaining activity was 100% (enzyme activity; inhibitor; 10 µM).
For `CN1CC(Oc2cnc(C#N)cc2-c2ccn3nc(NC(=O)C4CC4)cc3c2)C1`, the inhibition was 0% (enzyme activity; inhibitor; 1 µM).
The ΔTm of `Cn1c2c(c3ccc(Cl)c(Cl)c31)C(C#N)C1(CCNCC1)NC2=O` (racemic) is reported as -0.1 °C (thermal stability; DSF; 10 µM).
For `CCCCNc1ncc2c(-c3ccc(F)cc3)nn(C[C@H]3CC[C@H](N)CC3)c2n1`, the inhibition was 6.6% (target engagement in cells; inhibitor; chemoproteomics; 20 mM).
